Test results published in ChEMBL document CHEMBL2396634, “An effective prodrug strategy to selectively enhance ocular exposure of a cannabinoid receptor (CB1/2) agonist” (J Med Chem, 2013).
≈ marks a conversion by molar mass, not a printed value.

What was measured:
[1] = Aqueous solubility of the compound at pH 6.8; format: physicochemical
[2] = AUC in Brown Norway rat iris and ciliary body administered topically after 3 hrs; format: ADME, tissue-based; parameters: time < 3 hr; concentration or dose not given beside the values; details: topical or ocular
Outline: (§1)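 Adult male Brown Norway rats (200−250 g) received a single topical 4 μL dose of 0.1% solution to each eye (5% cremaphor EL, 0.78% NaCl, 0.1% Na3PO4 in sterile water, pH 6.8). Composite design, three animals per group, sampled at 0.25, 1 and 3 h. Plasma taken by cardiac puncture. Eyes enucleated and PBS-rinsed, tissues dissected and homogenized. Parent drug measured by LC/MS/MS. AUC over 0−3 h.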

[3] = (§2) AUC in Brown Norway rat plasma administered topically after 3 hrs; format: ADME, cell-free; parameters: time < 3 hr; concentration or dose not given beside the values; details: Brown Norway, topical or ocular; outline: as §1
[4] = system: Iris and ciliary body (Rattus norvegicus); assay: AUC in Brown Norway rat iris and ciliary body administered topically after 3 hrs; details: in vivo, topical_or_ocular, BLD = below limit of detection
[5] = system: Plasma; assay: as §2; format: ADME, cell-free; parameters: time < 3 hr; concentration or dose not given beside the values; details: topical_or_ocular, 3 h, BLD = below limit of detection; outline: as §1
[6] = target: Cannabinoid receptor 1 (Homo sapiens, UniProt P21554); assay: Agonist activity at CB1 receptor (unknown origin)
[7] = Drug uptake in Brown Norway rat aqueous humor administered topically after 3 hrs; format: ADME, tissue-based, Aqueous humor of eyeball; details: in vivo, topical_or_ocular
Outline: (§3)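 Abbreviated ocular PK in male Brown Norway rats, 200−250 g. Single topical 4 μL dose per eye of 0.1% solution in 5% cremaphor EL, 0.78% NaCl, 0.1% Na3PO4, water, pH 6.8. Three animals per group, sampled at 0.25, 1 and 3 h. Tissues homogenized in PBS with 10% acetonitrile.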

[8] = Drug uptake in Brown Norway rat iris administered topically after 1 hr; format: ADME, tissue-based; details: in vivo, topical_or_ocular; outline: as §3
[9] = Cmax in Brown Norway rat aqueous humor administered topically; format: ADME, tissue-based, Aqueous humor of eyeball; details: topical or ocular
Outline: (§4)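 Male Brown Norway rats, 200−250 g, dosed once topically with 4 μL of a 0.02% clinical formulation per eye. Composite design with 3 animals per time point. Cornea, aqueous humor, iris/ciliary body and plasma collected at 0 (untreated), 0.083, 0.25, 0.5, 1, 3, 6 and 24 h. Eyes rinsed in PBS after enucleation.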

[10] = Cmax in Brown Norway rat plasma administered topically; format: ADME, cell-free; details: topical or ocular; outline: as §4
[11] = Cmax in Brown Norway rat iris administered topically; format: ADME, tissue-based; details: topical or ocular; outline: as §4
[12] = system: Plasma; assay: Drug uptake in Brown Norway rat plasma administered topically after 3 hrs; format: ADME, cell-free; details: topical_or_ocular; outline: as §3
[13] = Tmax in Brown Norway rat iris administered topically; format: ADME, tissue-based; details: topical or ocular; outline: as §4
[14] = Drug uptake in Brown Norway rat iris administered topically after 3 hrs; format: ADME, tissue-based; details: in vivo, topical_or_ocular; outline: as §3
[15] = Tmax in Brown Norway rat cornea administered topically; format: ADME, tissue-based; details: topical or ocular; outline: as §4
[16] = AUC (0 to last) in Brown Norway rat aqueous humor administered topically; format: ADME; parameters: time 0 - last; details: topical or ocular; outline: as §4
[17] = Tmax in Brown Norway rat plasma administered topically; format: ADME, cell-free; details: topical or ocular; outline: as §4
[18] = Cmax in Brown Norway rat cornea administered topically; format: ADME, tissue-based; details: topical or ocular; outline: as §4
[19] = Drug uptake in Brown Norway rat ciliary body administered topically after 3 hrs; format: ADME, tissue-based; details: in vivo, topical_or_ocular; outline: as §3
[20] = Tmax in Brown Norway rat aqueous humor administered topically; format: ADME, tissue-based, Aqueous humor of eyeball; details: topical or ocular; outline: as §4
[21] = Drug uptake in Brown Norway rat cornea administered topically after 3 hrs; format: ADME, tissue-based; details: in vivo, topical_or_ocular; outline: as §3
[22] = target: Cannabinoid receptor 2 (Homo sapiens, UniProt P34972); assay: Agonist activity at CB2 receptor (unknown origin)
[23] = Drug uptake in Brown Norway rat ciliary body administered topically after 1 hr; format: ADME, tissue-based; details: in vivo, topical_or_ocular; outline: as §3
[24] = AUC (0 to last) in Brown Norway rat cornea administered topically; format: ADME, tissue-based; parameters: time 0 - last; details: topical or ocular; outline: as §4

Cannabinoid receptor 2, sequence (P34972 whole entry): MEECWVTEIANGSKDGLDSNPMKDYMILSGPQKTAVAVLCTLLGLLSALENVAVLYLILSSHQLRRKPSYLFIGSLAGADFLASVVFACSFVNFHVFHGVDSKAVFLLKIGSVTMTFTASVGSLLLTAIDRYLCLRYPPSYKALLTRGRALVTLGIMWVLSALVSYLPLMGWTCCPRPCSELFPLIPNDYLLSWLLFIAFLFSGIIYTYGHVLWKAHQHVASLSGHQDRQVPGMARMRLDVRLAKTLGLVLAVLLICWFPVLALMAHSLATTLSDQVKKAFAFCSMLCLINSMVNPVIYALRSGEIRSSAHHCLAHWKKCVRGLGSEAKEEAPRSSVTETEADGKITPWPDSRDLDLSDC
Cannabinoid receptor 1, sequence (P21554 whole entry): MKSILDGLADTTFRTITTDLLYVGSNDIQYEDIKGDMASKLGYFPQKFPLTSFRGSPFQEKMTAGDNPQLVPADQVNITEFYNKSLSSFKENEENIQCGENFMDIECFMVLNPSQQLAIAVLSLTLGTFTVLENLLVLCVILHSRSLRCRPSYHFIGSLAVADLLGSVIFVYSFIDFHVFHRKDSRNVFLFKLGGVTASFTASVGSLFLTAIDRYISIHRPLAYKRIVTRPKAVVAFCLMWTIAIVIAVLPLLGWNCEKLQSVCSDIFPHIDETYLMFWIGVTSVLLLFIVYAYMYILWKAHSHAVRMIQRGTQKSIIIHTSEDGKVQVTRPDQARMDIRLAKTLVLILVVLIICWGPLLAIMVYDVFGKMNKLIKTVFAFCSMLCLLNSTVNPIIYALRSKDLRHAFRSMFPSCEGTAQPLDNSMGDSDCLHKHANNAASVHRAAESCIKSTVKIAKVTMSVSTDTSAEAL

Row | SMILES | solubility ([1]; buffer) | AUC at 3 h [2] [µM·h] | AUC at 3 h [3] [µM·h] | AUC [4] | AUC [5] | also measured
1 | CCOC(=O)c1c(C)cc2nc(COC(=O)NCCOC(=O)[C@@H](NC(=O)[C@H](N)C(C)C)C(C)C)n(-c3ccccc3S(=O)(=O)NC)c(=O)c2c1C | soluble |  |  |  |  | 
2 | CCOC(=O)c1c(C)cc2nc(COC(=O)NCCOC(=O)C3CCCCN3)n(-c3ccccc3S(=O)(=O)NC)c(=O)c2c1C (stereo not drawn) | soluble | 0.0367 | 0.0118 |  |  | 
3 | CCOC(=O)c1c(C)cc2nc(COC(=O)NCCOC(=O)c3cn4ccccc4n3)n(-c3ccccc3S(=O)(=O)NC)c(=O)c2c1C | soluble |  |  | BLD | BLD | 
4 | CCOC(=O)c1c(C)cc2nc(COC(=O)NCCOC(=O)c3cccnc3)n(-c3ccccc3S(=O)(=O)NC)c(=O)c2c1C | soluble | 0.213 |  |  | BLD | 
5 | CCOC(=O)c1c(C)cc2nc(COC(=O)NCCOC(=O)[C@H](N)c3ccccc3Cl)n(-c3ccccc3S(=O)(=O)NC)c(=O)c2c1C | soluble |  | 0.0036 | BLD |  | 
6 | CCOC(=O)c1c(C)cc2nc(COC(=O)NCCOC(=O)[C@H](NC(=O)[C@@H](N)C(C)C)C(C)C)n(-c3ccccc3S(=O)(=O)NC)c(=O)c2c1C | soluble | 0.104 |  |  | BLD | 
7 | CCOC(=O)c1c(C)cc2nc(COC(=O)NCCO)n(-c3ccccc3S(=O)(=O)NC)c(=O)c2c1C [SAD448] |  |  | 0.014 | BLD |  | solubility ([1]; aqueous medium, read-out: solubility): 340 µM (≈ 181 µg/mL); IC50 [6]: 94 nM; Drug uptake [7]: Not Active; Drug uptake [8]: Not Active; Cmax [9]: 82 nM; Cmax [10]: 9 nM; Cmax [11]: 18 nM; Drug uptake [12]: Not Active; Tmax [13]: 4.98 min; Drug uptake [14]: Not Active; Tmax [15]: 4.98 min; AUC(0-t) [16]: 0.05 µM·h; Tmax [17]: 4.98 min; Cmax [18]: 50 nM; Drug uptake [19]: Not Active; Tmax [20]: 4.98 min; Drug uptake [21]: Not Active; IC50 [22]: 3.5 nM; Drug uptake [23]: Not Active; AUC(0-t) [24]: 0.043 µM·h

More lines, main results first:

Row | solubility ([1]; buffer) | AUC at 3 h [2] [µM·h] | AUC at 3 h [3] [µM·h] | AUC [4] | AUC [5] | SMILES | also measured
8 | soluble | 0.017 | 0.01 |  |  | CCOC(=O)c1c(C)cc2nc(COC(=O)NCCOP(=O)(O)O)n(-c3ccccc3S(=O)(=O)NC)c(=O)c2c1C | 
9 | soluble | 0.0174 | 0.0039 |  |  | CCOC(=O)c1c(C)cc2nc(COC(=O)NCCOC(=O)CN)n(-c3ccccc3S(=O)(=O)NC)c(=O)c2c1C | 
10 | soluble |  |  | BLD | BLD | CCOC(=O)c1c(C)cc2nc(COC(=O)NCCOC(=O)CCN)n(-c3ccccc3S(=O)(=O)NC)c(=O)c2c1C | 
11 | soluble | 0.321 |  |  | BLD | CCOC(=O)c1c(C)cc2nc(COC(=O)NCCOC(=O)CN3CCCCC3)n(-c3ccccc3S(=O)(=O)NC)c(=O)c2c1C | 
12 | soluble | 0.04 | 0.02 |  |  | CCOC(=O)c1c(C)cc2nc(COC(=O)NCCOC(=O)[C@@H](N)C(C)C)n(-c3ccccc3S(=O)(=O)NC)c(=O)c2c1C | 
